Results: ChEMBL document CHEMBL1828603, “Synthesis, antimicrobial activity and possible mechanism of action of 9-bromo-substituted indolizinoquinoline-5,12-dione derivatives” (2011)
In brackets after ≈: the same amount, converted by molar mass. Activity calls are given as the source filed them. The calls are words filed in the database; no cut-off is given here.

Assays:
[1] = molecular target: DNA gyrase (Staphylococcus aureus) (UniProt P0A0K8+P20831); experiment: Inhibition of Staphylococcus aureus DNA gyrase supercoiling activity using pHOT1 DNA as substrate at 125 uM after 60 mins by agarose gel electrophoretic analysis; assay type: protein-complex assay
Chain of DNA gyrase (Staphylococcus aureus) (P0A0K8 2-644 limits assumed): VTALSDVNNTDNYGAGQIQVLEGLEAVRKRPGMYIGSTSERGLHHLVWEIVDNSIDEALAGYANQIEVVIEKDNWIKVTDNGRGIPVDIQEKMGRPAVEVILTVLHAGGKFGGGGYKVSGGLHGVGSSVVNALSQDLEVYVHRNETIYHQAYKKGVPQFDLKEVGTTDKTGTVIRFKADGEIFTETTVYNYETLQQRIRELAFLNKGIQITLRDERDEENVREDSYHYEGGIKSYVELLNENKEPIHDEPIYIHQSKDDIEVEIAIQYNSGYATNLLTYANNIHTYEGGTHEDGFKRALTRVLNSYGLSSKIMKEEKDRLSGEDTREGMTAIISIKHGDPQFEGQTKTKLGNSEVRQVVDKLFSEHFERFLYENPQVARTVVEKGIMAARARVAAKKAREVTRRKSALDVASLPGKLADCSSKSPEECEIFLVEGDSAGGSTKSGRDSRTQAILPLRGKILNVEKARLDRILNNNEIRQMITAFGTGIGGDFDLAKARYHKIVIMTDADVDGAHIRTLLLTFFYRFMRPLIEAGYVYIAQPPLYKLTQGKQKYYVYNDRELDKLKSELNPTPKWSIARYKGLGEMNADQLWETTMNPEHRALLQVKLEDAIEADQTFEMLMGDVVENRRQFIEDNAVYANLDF
Chain of DNA gyrase (Staphylococcus aureus) (P20831 whole entry partner): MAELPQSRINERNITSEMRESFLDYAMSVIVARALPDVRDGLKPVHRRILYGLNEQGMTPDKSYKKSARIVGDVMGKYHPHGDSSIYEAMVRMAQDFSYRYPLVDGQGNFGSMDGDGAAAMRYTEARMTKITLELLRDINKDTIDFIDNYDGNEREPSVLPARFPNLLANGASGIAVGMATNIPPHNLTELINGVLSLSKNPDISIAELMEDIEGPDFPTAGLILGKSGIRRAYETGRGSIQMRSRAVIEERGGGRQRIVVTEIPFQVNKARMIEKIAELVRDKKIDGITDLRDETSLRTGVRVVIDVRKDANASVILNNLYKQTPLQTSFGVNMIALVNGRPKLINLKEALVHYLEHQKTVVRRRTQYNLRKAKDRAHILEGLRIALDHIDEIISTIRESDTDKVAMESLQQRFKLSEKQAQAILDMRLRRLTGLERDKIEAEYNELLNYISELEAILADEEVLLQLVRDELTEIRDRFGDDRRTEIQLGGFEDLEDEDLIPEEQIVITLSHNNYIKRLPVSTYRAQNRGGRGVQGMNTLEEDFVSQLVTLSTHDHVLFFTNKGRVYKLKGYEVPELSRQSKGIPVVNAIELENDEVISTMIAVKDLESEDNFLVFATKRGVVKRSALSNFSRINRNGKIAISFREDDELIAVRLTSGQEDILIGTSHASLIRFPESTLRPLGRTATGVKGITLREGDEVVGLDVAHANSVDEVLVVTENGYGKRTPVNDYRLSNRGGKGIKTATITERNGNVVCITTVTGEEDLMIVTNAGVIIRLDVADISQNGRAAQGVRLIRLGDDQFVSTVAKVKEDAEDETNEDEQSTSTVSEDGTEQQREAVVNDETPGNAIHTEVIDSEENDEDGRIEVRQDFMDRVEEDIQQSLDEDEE
In short: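 Supercoiling assay with 1 U DNA gyrase (E. coli or S. aureus) and 0.5 µg relaxed pHOT1 DNA in Tris–HCl pH 7.5 buffer (KCl, MgCl2, DTT, spermidine, 1 mM ATP, glycerol, BSA), ± compound, 37 °C for 60 min. Stopped with proteinase K, run on 1% agarose in TAE at 3 V/cm, stained with Gel Red and imaged under UV.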

[2] = test system: Escherichia coli; experiment: Inhibition of Escherichia coli topoisomerase 4 assessed as decatenation of kDNA at 25 uM after 30 mins by electrophoresis
In short: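 Decatenation assay with 1 U Topo IV and 200 ng catenated kDNA in HEPES–KOH pH 7.6 buffer (potassium glutamate, magnesium acetate, DTT, 1 mM ATP, BSA), 37 °C for 30 min. Stopped with chloroform/iso-amyl alcohol (24:1), then run on 1% agarose gel in TAE at 10 V/cm.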

[3] = test system: Escherichia coli; conditions: 1 to 125 uM
[4] = test system: Staphylococcus aureus; experiment: Inhibition of Staphylococcus aureus topoisomerase 4-mediated relaxation of supercoiled pBR322 DNA at 1 uM after 30 mins by agarose gel electrophoretic analysis
In short: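 Relaxation assay with 1 U Topo IV and 0.5 µg supercoiled pBR322 DNA in HEPES–KOH pH 7.6 buffer (potassium glutamate, magnesium acetate, DTT, 1 mM ATP, BSA), 37 °C for 30 min. Stopped with chloroform/iso-amyl alcohol (24:1), then run on 1% agarose gel in TAE at 5 V/cm.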

[5] = test system: Staphylococcus aureus; experiment: Antimicrobial activity against Staphylococcus aureus ATCC 25923 by broth microdilution method; assay type: functional
In short: (§1)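 Two-fold broth microdilution in Mueller-Hinton broth. Compound in DMSO added to bacterial culture at 5 × 10^5 cells/ml, starting at 64 µg/ml, then serially doubled down. Incubated at 37 °C overnight and read as OD600. MIC taken as the minimum inhibitory concentration, obtained in at least two independent experiments.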

[6] = test system: Escherichia coli; experiment: Antimicrobial activity against Escherichia coli ATCC 25922 by broth microdilution method; assay type: functional; in short: as §1
[7] = test system: Enterococcus faecalis; experiment: Antimicrobial activity against Enterococcus faecalis ATCC 29212 by broth microdilution method; assay type: functional; in short: as §1
[8] = test system: Pseudomonas aeruginosa; experiment: Antimicrobial activity against Pseudomonas aeruginosa ATCC 27853 by broth microdilution method; assay type: functional; in short: as §1
[9] = test system: Staphylococcus aureus; experiment: Antimicrobial activity against methicillin-resistant Staphylococcus aureus ATCC 43300 by broth microdilution method; assay type: functional
In short: (§2)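 Two-fold serial dilution in Mueller-Hinton broth, starting at 64 µg/ml. Compound was added as a DMSO solution to bacterial culture at 5 × 10^5 cells/ml, then double-diluted. Plates were incubated overnight at 37 °C and OD600 was read. MIC was taken from at least two independent experiments.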

[10] = test system: Streptococcus; experiment: Antimicrobial activity against hemolytic Streptococcus Group B CMCC 32210 by broth microdilution method; assay type: functional; in short: as §1
[11] = test system: Candida albicans; experiment: Antifungal activity against Candida albicans ATCC 10231 by broth microdilution method; assay type: functional
[12] = test system: Staphylococcus epidermidis; experiment: Antimicrobial activity against Staphylococcus epidermidis ATCC 12228 by broth microdilution method; assay type: functional; in short: as §1
[13] = test system: Salmonella enterica subsp. enterica serovar Paratyphi B; experiment: Antimicrobial activity against Salmonella paratyphi B CMCC 50094 by broth microdilution method; assay type: functional; in short: as §2
[14] = test system: Staphylococcus aureus; experiment: Ratio of MIC for vancomycin to compound for methicillin-resistant Staphylococcus aureus ATCC 43300 by broth microdilution method; assay type: functional

SMILES	inhibition [1]	inhibition [2]	inhibition [3]	inhibition [4]	MIC [5] [µg/mL]	MIC [6] [µg/mL]	MIC [7] [µg/mL]	MIC [8] [µg/mL]	MIC [9] [µg/mL]	MIC [10] [µg/mL]	MIC [11] [µg/mL]	MIC [12] [µg/mL]	MIC [13] [µg/mL]	Ratio [14]
O=C(O)c1cn(C2CC2)c2cc(N3CCNCC3)c(F)cc2c1=O	inactive	Active	Active	Active										
CN(C)CCNC(=O)c1c2c(n3cc(Br)ccc13)C(=O)c1ncccc1C2=O					4 (≈ 9.06 µM)	> 64	1 (≈ 2.27 µM)	> 64	4 (≈ 9.06 µM)	0.5 (≈ 1.13 µM)	> 64	2 (≈ 4.53 µM)	> 64	
CCN(CC)C(=O)c1c2c(n3cc(Br)ccc13)C(=O)c1ncccc1C2=O					8 (≈ 18.8 µM)	> 64	16 (≈ 37.5 µM)	> 64	16 (≈ 37.5 µM)	8 (≈ 18.8 µM)	> 64	16 (≈ 37.5 µM)	> 64	
CC1(C)S[C@@H]2[C@H](NC(=O)Cc3ccccc3)C(=O)N2[C@H]1C(=O)O [PENICILLIN G]					< 0.031	64 (≈ 191 µM)	2 (≈ 5.98 µM)	> 64	> 64	< 0.031		16 (≈ 47.8 µM)	2 (≈ 5.98 µM)	
O=C1c2cccnc2C(=O)c2c1c(C(=O)NCCN1CCCCC1)c1ccc(Br)cn21					1 (≈ 2.08 µM)	64 (≈ 133 µM)	2 (≈ 4.15 µM)	64 (≈ 133 µM)	2 (≈ 4.15 µM)	0.5 (≈ 1.04 µM)	> 64	1 (≈ 2.08 µM)	64 (≈ 133 µM)	
O=C1c2cccnc2C(=O)c2c1c(C(=O)N1CCSCC1)c1ccc(Br)cn21					> 64	> 64	> 64	> 64	64 (≈ 140 µM)	64 (≈ 140 µM)	> 64	> 64	> 64	
O=C1c2cccnc2C(=O)c2c1c(C(=O)N1CCCC1)c1ccc(Br)cn21					8 (≈ 18.9 µM)	> 64	> 64	> 64	64 (≈ 151 µM)	16 (≈ 37.7 µM)	> 64	32 (≈ 75.4 µM)	> 64	
O=C1c2cccnc2C(=O)c2c1c(C(=O)OCCF)c1ccc(Br)cn21					0.031 (≈ 0.0743 µM)	> 64	0.016 (≈ 0.0384 µM)	> 64	0.063 (≈ 0.151 µM)	0.031 (≈ 0.0743 µM)	> 64	0.016 (≈ 0.0384 µM)	> 64	16
O=C1c2cccnc2C(=O)c2c1c(C(=O)OCCN1CCOCC1)c1ccc(Br)cn21					0.25 (≈ 0.516 µM)	32 (≈ 66.1 µM)	0.13 (≈ 0.268 µM)	> 64	0.25 (≈ 0.516 µM)	0.063 (≈ 0.13 µM)	> 64	0.25 (≈ 0.516 µM)	> 64	
O=C1c2cccnc2C(=O)c2c1c(C(=O)OCC(F)(F)F)c1ccc(Br)cn21					0.031 (≈ 0.0684 µM)	> 64	0.016 (≈ 0.0353 µM)	> 64	0.031 (≈ 0.0684 µM)	0.031 (≈ 0.0684 µM)	> 64	0.016 (≈ 0.0353 µM)	> 64	32
O=C1c2cccnc2C(=O)c2c1c(C(=O)NCCCN1CCOCC1)c1ccc(Br)cn21					8 (≈ 16.1 µM)	> 64	4 (≈ 8.04 µM)	> 64	4 (≈ 8.04 µM)	1 (≈ 2.01 µM)	> 64	4 (≈ 8.04 µM)	> 64	
O=C1c2cccnc2C(=O)c2c1c(C(=O)OCCN1CCCCC1)c1ccc(Br)cn21					0.063 (≈ 0.131 µM)	4 (≈ 8.29 µM)	0.031 (≈ 0.0643 µM)	> 64	0.5 (≈ 1.04 µM)	0.031 (≈ 0.0643 µM)	> 64	0.063 (≈ 0.131 µM)	16 (≈ 33.2 µM)	
CCN(CC)CCCNC(=O)c1c2c(n3cc(Br)ccc13)C(=O)c1ncccc1C2=O					8 (≈ 16.6 µM)	> 64	4 (≈ 8.28 µM)	> 64	8 (≈ 16.6 µM)	1 (≈ 2.07 µM)	> 64	4 (≈ 8.28 µM)	> 64	
COC(=O)c1c2c(n3cc(Br)ccc13)C(=O)c1ncccc1C2=O					0.031 (≈ 0.0805 µM)	64 (≈ 166 µM)	0.031 (≈ 0.0805 µM)	> 64	0.063 (≈ 0.164 µM)	0.031 (≈ 0.0805 µM)	> 64	0.016 (≈ 0.0415 µM)	> 64	16
CN(C)CCOC(=O)c1c2c(n3cc(Br)ccc13)C(=O)c1ncccc1C2=O					0.13 (≈ 0.294 µM)	2 (≈ 4.52 µM)	0.13 (≈ 0.294 µM)	> 64	0.13 (≈ 0.294 µM)	0.031 (≈ 0.0701 µM)	> 64	0.13 (≈ 0.294 µM)	1 (≈ 2.26 µM)	
CC(=O)N1CCN(C(=O)c2c3c(n4cc(Br)ccc24)C(=O)c2ncccc2C3=O)CC1					64 (≈ 133 µM)	> 64	> 64	> 64	> 64	16 (≈ 33.2 µM)	> 64	> 64	> 64	
O=C1c2cccnc2C(=O)c2c1c(C(=O)NCCCN1CCCCC1)c1ccc(Br)cn21					2 (≈ 4.04 µM)	> 64	2 (≈ 4.04 µM)	> 64	4 (≈ 8.07 µM)	1 (≈ 2.02 µM)	> 64	8 (≈ 16.1 µM)	> 64	
CN1CCN(C(=O)c2c3c(n4cc(Br)ccc24)C(=O)c2ncccc2C3=O)CC1					16 (≈ 35.3 µM)	> 64	> 64	> 64	32 (≈ 70.6 µM)	8 (≈ 17.6 µM)	> 64	32 (≈ 70.6 µM)	> 64	
O=C1c2cccnc2C(=O)c2c1c(C(=O)NCCN1CCOCC1)c1ccc(Br)cn21					1 (≈ 2.07 µM)	64 (≈ 132 µM)	4 (≈ 8.28 µM)	64 (≈ 132 µM)	8 (≈ 16.6 µM)	0.5 (≈ 1.03 µM)	> 64	4 (≈ 8.28 µM)	> 64	
CCN(CC)CCNC(=O)c1c2c(n3cc(Br)ccc13)C(=O)c1ncccc1C2=O					4 (≈ 8.52 µM)	> 64	4 (≈ 8.52 µM)	> 64	4 (≈ 8.52 µM)	0.5 (≈ 1.07 µM)	> 64	2 (≈ 4.26 µM)	> 64	
O=C1c2cccnc2C(=O)c2c1c(C(=O)N1CCOCC1)c1ccc(Br)cn21					16 (≈ 36.3 µM)	> 64	> 64	> 64	64 (≈ 145 µM)	16 (≈ 36.3 µM)	> 64	32 (≈ 72.7 µM)	> 64	
O=C1c2cccnc2C(=O)c2c1c(C(=O)NCCCN1CCCC1)c1ccc(Br)cn21					8 (≈ 16.6 µM)	> 64	4 (≈ 8.31 µM)	> 64	4 (≈ 8.31 µM)	1 (≈ 2.08 µM)	> 64	4 (≈ 8.31 µM)	> 64	
O=C1c2cccnc2C(=O)c2c1c(C(=O)NCCN1CCCC1)c1ccc(Br)cn21					4 (≈ 8.56 µM)	> 64	2 (≈ 4.28 µM)	> 64	4 (≈ 8.56 µM)	0.5 (≈ 1.07 µM)	> 64	1 (≈ 2.14 µM)	> 64	
CN(C)CCCNC(=O)c1c2c(n3cc(Br)ccc13)C(=O)c1ncccc1C2=O					4 (≈ 8.79 µM)	> 64	4 (≈ 8.79 µM)	> 64	4 (≈ 8.79 µM)	1 (≈ 2.2 µM)	> 64	8 (≈ 17.6 µM)	> 64	
